APP 5'UTR act = activators of APP 5'UTR luciferase reporter, primary screen, SH-SY5Y cells; activation, % at 2 µM; SH-SY5Y APP 5'UTR luciferase reporter, luminescence; zero percent = DMSO vehicle wells; AID 1276, 2008; hit rate 1% among 190,000;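 active means activation above a set limit, based on mean plus 3 SD of controls, cut at about 140% in these data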
FLuc act counter = FLuc activators, initial screening, artefact control for FLuc-dependent activation tests, biochemical, ATPlite luminescence. Luciferin 4-monooxygenase (Photinus pyralis), P08659. ATPlite luciferase biochemical, 10 min; 0 = ATP-free wells, 1 = DMSO control. activation factor at 10 µM. 200,000 tested, under 10 active. AID 1027, 2008;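 active means luciferase activation factor, scaled between plate controls, of at least 2 with compound at 10 µM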
Target sequence (P08659 whole entry, looked up): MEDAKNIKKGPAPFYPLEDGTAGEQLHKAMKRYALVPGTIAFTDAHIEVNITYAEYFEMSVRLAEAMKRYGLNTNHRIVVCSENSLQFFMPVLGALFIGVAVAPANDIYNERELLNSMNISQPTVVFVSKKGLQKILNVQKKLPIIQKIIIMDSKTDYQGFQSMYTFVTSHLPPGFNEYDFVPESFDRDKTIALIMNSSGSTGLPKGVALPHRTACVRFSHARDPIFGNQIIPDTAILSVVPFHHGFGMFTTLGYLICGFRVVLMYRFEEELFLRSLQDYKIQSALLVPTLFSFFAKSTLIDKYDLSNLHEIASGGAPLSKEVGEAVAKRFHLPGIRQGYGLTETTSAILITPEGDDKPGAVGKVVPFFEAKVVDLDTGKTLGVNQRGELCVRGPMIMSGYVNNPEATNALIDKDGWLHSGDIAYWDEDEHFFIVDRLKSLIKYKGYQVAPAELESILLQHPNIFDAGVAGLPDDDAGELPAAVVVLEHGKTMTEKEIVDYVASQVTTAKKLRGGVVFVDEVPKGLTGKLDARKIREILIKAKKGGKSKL
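Assay system: Luciferase/luciferin detection reagent, cell-free biochemical luciferase assay / Also added: ATP substrate / Schedule: 10 min at ambient temperature / Measured by: luminescence measurement of luciferase light output / Benchmarks: low control with PBS replacing ATP, high control enzyme plus ATP without compound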
FLuc inh counter = firefly luciferase enzyme inhibitors, primary screen, artefact control for luciferase-based inhibitor screens, biochemical, luminescence, ATPLite | inhibition, % at 10 µM | 10 min | Luciferin 4-monooxygenase (Photinus pyralis), P08659 | hit rate 1.5% among 200,000;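 active means inhibition above about 50% when tested at 10 µM, limit read from the data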
STAT1 act = STAT1 signaling activators, primary screen, cell-based, HTS, luciferase reporter; NIH 3T3 STAT1-luciferase reporter, IFN-gamma, luminescence; 100% = IFN-gamma alone, no compound; activation (% of control), % at 5.5 µM; AID 932, 2007; hit rate 2.6% among 200,000;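 active means activation above the screen-wide mean activation plus 3 SD, cut at about 130% in these data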;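 further: raw ratio to IFN-gamma control signal so 100% means no change and 0% no light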
NF-kB expr up = activators of NF-kB expression in neurons, primary screen, cell-based, HTS. human neuronal cells, NF-kB reporter expression; active compounds read high. fold change at 12.5 µM. hit rate 1.6% among 190,000; in the data active means fold change above about 3.3
STAT1 activ conf = STAT1 signaling activators, confirmation, cell-based, HTS, luciferase reporter; shares compounds with STAT1 act; NIH 3T3 STAT1-luciferase reporter, IFN-gamma potentiation, luminescence; 100% = IFN-gamma EC80 alone, no compound; activation (% of control), % at 5.7 µM; hit rate 97% among 1,200; AID 1262, 2008;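 active means activation above a set limit carried over from the earlier primary STAT1 screen, cut at about 140% in these data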;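 further: simple ratio to median IFN-gamma plus DMSO wells so 0% means no light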
NFkB act = NF-kB reporter activators, TNF-alpha stimulated, counter-screen for STAT1 activator project, cell-based, HEK293T, luciferase luminescence. shares compounds with STAT1 act. 100% = TNF-alpha with vehicle only. activation (% of control), % at 5.7 µM. hit rate 43% among 1,200. AID 1306, 2008;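 active means activation above the mean of solvent-only control wells plus 3 SD, set per campaign, cut at about 130% in these data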;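 further: TNF-alpha given at a submaximal dose yielding about 80% of full reporter signal; values are well signal over median control so 100% means no change and 0% no light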
STAT3 act STAT1c = STAT3 reporter activation by STAT1 hits, confirmation, counter-screen for STAT1 activator project, U3A cells, luciferase, luminescence; shares compounds with STAT1 act; IL-6; cells lack STAT1; 100 = IL-6 alone, no compound effect; activation (% of control), % at 5.7 µM; hit rate 46% among 1,200;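 active means activation above the solvent-only control well mean plus 3 SD, set per plate batch, cut at about 110% in these data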;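 further: 0% = no luminescence and 100% = median IL-6 plus DMSO wells; higher means more STAT3 reporter activation so hits are non-selective activators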
Numbers without * were called inactive. An excerpt weighted towards active compounds, which were near 4.3% of everything screened.

Screening O=C(NC1=NCCS1)c1sc2ccccc2c1Cl returned APP 5'UTR act 146*, FLuc act counter 0.4, FLuc inh counter 56*, STAT1 act 173*, NF-kB expr up 7.1*, STAT1 activ conf 210*, NFkB act 130 and STAT3 act STAT1c 116*.
Screening CCOc1ccc2nc(N3CCCCCC3)sc2c1 returned APP 5'UTR act 194*, FLuc act counter 0.6, FLuc inh counter 42, STAT1 act 191*, NF-kB expr up 7.2*, STAT1 activ conf 246*, NFkB act 144* and STAT3 act STAT1c 106.
`CCn1c(C)cc(/C=C2/NC(=O)N(c3ccccc3)C2=O)c1C` gave APP 5'UTR act 89, FLuc act counter 0.7, FLuc inh counter 27, STAT1 act 168*, NF-kB expr up 0.95, STAT1 activ conf 187*, NFkB act 139* and STAT3 act STAT1c 103.
For Cc1ccc(C(=O)c2cc3ccccc3o2)cc1 the results were APP 5'UTR act 148*, FLuc act counter 0.4, FLuc inh counter 57*, STAT1 act 157*, NF-kB expr up 3.9*, STAT1 activ conf 195*, NFkB act 139* and STAT3 act STAT1c 103.
Cc1cc(=O)n2[nH]c(-c3ccccc3)cc2n1 was read as APP 5'UTR act 29, FLuc act counter 0.9, FLuc inh counter 11, STAT1 act 110 and NF-kB expr up 1.8.
`COC(=O)c1sc(Nc2ccccc2)nc1C` gave APP 5'UTR act 35, FLuc act counter 0.9, FLuc inh counter 13, STAT1 act 128 and NF-kB expr up 1.9.
`O=C1c2ccccc2C(=O)N1CCc1c[nH]c2ccccc12` gave APP 5'UTR act 101, FLuc act counter 0.8, FLuc inh counter 25, STAT1 act 158*, NF-kB expr up 4.6*, STAT1 activ conf 177*, NFkB act 129 and STAT3 act STAT1c 99.
Screening Cc1ccc(Cc2nc(-c3ccccn3)no2)cc1 returned APP 5'UTR act 117, FLuc act counter 0.7, FLuc inh counter 27, STAT1 act 127 and NF-kB expr up 2.5.
CNC(=O)c1c(Cl)cnn1-c1ccc(C)cc1 was read as APP 5'UTR act 109, FLuc act counter 0.9, FLuc inh counter 6, STAT1 act 161*, NF-kB expr up 2.3, STAT1 activ conf 164*, NFkB act 138* and STAT3 act STAT1c 114*.
For CS(=O)(=O)Nc1ccc(C2=NN(S(C)(=O)=O)C(c3ccc4nccnc4c3)C2)cc1 (stereo unspecified) the results were APP 5'UTR act -1, FLuc act counter 1.1, FLuc inh counter -6, STAT1 act 99 and NF-kB expr up 1.2.
For Nc1nc2ccc(-c3nc4ccccc4o3)cc2s1 the results were APP 5'UTR act 157*, FLuc act counter 0.4, FLuc inh counter 58*, STAT1 act 152*, NF-kB expr up 10*, STAT1 activ conf 231*, NFkB act 130 and STAT3 act STAT1c 102.
Screening O=C(Nc1nccs1)c1ccc(-c2ccc([N+](=O)[O-])cc2)o1 returned APP 5'UTR act 103, FLuc act counter 0.8, FLuc inh counter 21, STAT1 act 151*, NF-kB expr up 1.7, STAT1 activ conf 183*, NFkB act 130 and STAT3 act STAT1c 96.
